Measured values: ChEMBL document CHEMBL4689842, “EUbOPEN Chemogenomics Library wave 1” (2021)

Tested on: U2OS
Experiment: Multiplex assay against U2OS
Assay type: toxicity, cell-based
Conditions: human
In short: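 Phenotypes for tubulin, mitochondrial mass and membrane permeability are expressed as per cents of healthy-nucleus cells. Cells were stained live at seeding with Hoechst33342, BioTracker Green Microtubule Cytoskeleton Dye, MitoTracker Red and Annexin V Alexa Fluor 680, then imaged after compound addition on a CQ1 microscope at 37°C and 5% CO2. Machine-learning gating in CellPathfinder separated Hoechst high-intensity objects from normal cells, divided normal cells by nuclear state (healthy, pyknosed, fragmented) and divided pyknosed cells into mitotic or apoptotic.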

[1] = 12 h, 1 µM, compound concentration 1 uM, replicate 1
[2] = 12 h, 1 µM, compound concentration 1 uM, replicate 2
[3] = 12 h, 10 µM, compound concentration 10 uM, replicate 1
[4] = 12 h, 10 µM, compound concentration 10 uM, replicate 2
[5] = 24 h, 1 µM, compound concentration 1 uM, replicate 1
[6] = 24 h, 1 µM, compound concentration 1 uM, replicate 2
[7] = 24 h, 10 µM, compound concentration 10 uM, replicate 1
[8] = 24 h, 10 µM, compound concentration 10 uM, replicate 2
[9] = 48 h, 1 µM, compound concentration 1 uM, replicate 1
[10] = 48 h, 1 µM, compound concentration 1 uM, replicate 2
[11] = 48 h, 10 µM, compound concentration 10 uM, replicate 1
[12] = 48 h, 10 µM, compound concentration 10 uM, replicate 2

CCN1CCN(c2ccc(Nc3cc(N(C)C(=O)Nc4c(Cl)c(OC)cc(OC)c4Cl)ncn3)cc2)CC1 [INFIGRATINIB]
Population Apoptotic (%) [1]: 33%
Population Fragmented Nuclei (%) [1]: 15%
Population Healthy Nuclei (%) [1]: 60%
Population Hoechst High Intensity Objects (%) [1]: 4%
Population Membrane Permeable-Phenotype (%) [1]: 20%
Population Mitochondria Different-Phenotype (%) [1]: 38%
Population Mitotic Cells (%) [1]: 66%
Population Normal (%) [1]: 95%
Population Pyknosed Nuclei (%) [1]: 24%
Population Tubulin-Different-Phenotype (%) [1]: 71%
Total Cell Count [1]: 142
Population Apoptotic (%) [2]: 40%
Population Fragmented Nuclei (%) [2]: 26%
Population Healthy Nuclei (%) [2]: 51%
Population Hoechst High Intensity Objects (%) [2]: 10%
Population Membrane Permeable-Phenotype (%) [2]: 21%
Population Mitochondria Different-Phenotype (%) [2]: 55%
Population Mitotic Cells (%) [2]: 59%
Population Normal (%) [2]: 89%
Population Pyknosed Nuclei (%) [2]: 21%
Population Tubulin-Different-Phenotype (%) [2]: 55%
Total Cell Count [2]: 127
Population Apoptotic (%) [3]: 50%
Population Fragmented Nuclei (%) [3]: 4%
Population Healthy Nuclei (%) [3]: 87%
Population Hoechst High Intensity Objects (%) [3]: 6%
Population Membrane Permeable-Phenotype (%) [3]: 11%
Population Mitochondria Different-Phenotype (%) [3]: 17%
Population Mitotic Cells (%) [3]: 50%
Population Normal (%) [3]: 93%
Population Pyknosed Nuclei (%) [3]: 7%
Population Tubulin-Different-Phenotype (%) [3]: 18%
Total Cell Count [3]: 198
Population Apoptotic (%) [4]: 16%
Population Fragmented Nuclei (%) [4]: 7%
Population Hoechst High Intensity Objects (%) [4]: 13%
Population Mitochondria Different-Phenotype (%) [4]: 18%
Population Mitotic Cells (%) [4]: 83%
Population Normal (%) [4]: 86%
Population Pyknosed Nuclei (%) [4]: 5%
Population Tubulin-Different-Phenotype (%) [4]: 13%
Total Cell Count [4]: 86
Population Apoptotic (%) [5]: 49%
Population Fragmented Nuclei (%) [5]: 16%
Population Healthy Nuclei (%) [5]: 44%
Population Hoechst High Intensity Objects (%) [5]: 8%
Population Membrane Permeable-Phenotype (%) [5]: 30%
Population Mitochondria Different-Phenotype (%) [5]: 63%
Population Mitotic Cells (%) [5]: 50%
Population Normal (%) [5]: 91%
Population Pyknosed Nuclei (%) [5]: 38%
Population Tubulin-Different-Phenotype (%) [5]: 81%
Total Cell Count [5]: 192
Population Apoptotic (%) [6]: 70%
Population Fragmented Nuclei (%) [6]: 30%
Population Healthy Nuclei (%) [6]: 39%
Population Hoechst High Intensity Objects (%) [6]: 14%
Population Membrane Permeable-Phenotype (%) [6]: 19%
Population Mitochondria Different-Phenotype (%) [6]: 78%
Population Mitotic Cells (%) [6]: 29%
Population Normal (%) [6]: 85%
Population Pyknosed Nuclei (%) [6]: 30%
Population Tubulin-Different-Phenotype (%) [6]: 70%
Total Cell Count [6]: 151
Population Apoptotic (%) [7]: 14%
Population Fragmented Nuclei (%) [7]: 5%
Population Healthy Nuclei (%) [7]: 87%
Population Hoechst High Intensity Objects (%) [7]: 2%
Population Membrane Permeable-Phenotype (%) [7]: 15%
Population Mitochondria Different-Phenotype (%) [7]: 14%
Population Mitotic Cells (%) [7]: 85%
Population Normal (%) [7]: 97%
Population Pyknosed Nuclei (%) [7]: 7%
Population Tubulin-Different-Phenotype (%) [7]: 23%
Total Cell Count [7]: 199
Population Apoptotic (%) [8]: 27%
Population Fragmented Nuclei (%) [8]: 10%
Population Healthy Nuclei (%) [8]: 81%
Population Hoechst High Intensity Objects (%) [8]: 9%
Population Membrane Permeable-Phenotype (%) [8]: 17%
Population Mitochondria Different-Phenotype (%) [8]: 20%
Population Mitotic Cells (%) [8]: 72%
Population Normal (%) [8]: 90%
Population Pyknosed Nuclei (%) [8]: 8%
Population Tubulin-Different-Phenotype (%) [8]: 11%
Total Cell Count [8]: 81

COc1cc(N2CCN(C)CC2)ccc1Nc1ncc2c(n1)N(C)c1ccccc1C(=O)N2C
Population Apoptotic (%) [1]: 33%
Population Fragmented Nuclei (%) [1]: 12%
Population Healthy Nuclei (%) [1]: 72%
Population Hoechst High Intensity Objects (%) [1]: 6%
Population Membrane Permeable-Phenotype (%) [1]: 6%
Population Mitochondria Different-Phenotype (%) [1]: 25%
Population Mitotic Cells (%) [1]: 66%
Population Normal (%) [1]: 93%
Population Pyknosed Nuclei (%) [1]: 14%
Population Tubulin-Different-Phenotype (%) [1]: 17%
Total Cell Count [1]: 199
Population Apoptotic (%) [2]: 40%
Population Fragmented Nuclei (%) [2]: 5%
Population Healthy Nuclei (%) [2]: 82%
Population Hoechst High Intensity Objects (%) [2]: 4%
Population Membrane Permeable-Phenotype (%) [2]: 9%
Population Mitochondria Different-Phenotype (%) [2]: 21%
Population Mitotic Cells (%) [2]: 60%
Population Normal (%) [2]: 95%
Population Pyknosed Nuclei (%) [2]: 12%
Population Tubulin-Different-Phenotype (%) [2]: 15%
Total Cell Count [2]: 104
Population Apoptotic (%) [3]: 60%
Population Fragmented Nuclei (%) [3]: 11%
Population Healthy Nuclei (%) [3]: 66%
Population Hoechst High Intensity Objects (%) [3]: 7%
Population Membrane Permeable-Phenotype (%) [3]: 22%
Population Mitochondria Different-Phenotype (%) [3]: 96%
Population Mitotic Cells (%) [3]: 39%
Population Normal (%) [3]: 92%
Population Pyknosed Nuclei (%) [3]: 21%
Population Tubulin-Different-Phenotype (%) [3]: 99%
Total Cell Count [3]: 177
Population Apoptotic (%) [4]: 66%
Population Fragmented Nuclei (%) [4]: 15%
Population Healthy Nuclei (%) [4]: 61%
Population Hoechst High Intensity Objects (%) [4]: 5%
Population Membrane Permeable-Phenotype (%) [4]: 21%
Population Mitotic Cells (%) [4]: 33%
Population Normal (%) [4]: 94%
Population Pyknosed Nuclei (%) [4]: 23%
Population Tubulin-Different-Phenotype (%) [4]: 100%
Total Cell Count [4]: 42
Population Apoptotic (%) [5]: 29%
Population Fragmented Nuclei (%) [5]: 11%
Population Hoechst High Intensity Objects (%) [5]: 5%
Population Membrane Permeable-Phenotype (%) [5]: 3%
Population Mitochondria Different-Phenotype (%) [5]: 8%
Population Mitotic Cells (%) [5]: 70%
Population Normal (%) [5]: 94%
Population Pyknosed Nuclei (%) [5]: 12%
Population Tubulin-Different-Phenotype (%) [5]: 8%
Total Cell Count [5]: 187
Population Apoptotic (%) [6]: 50%
Population Fragmented Nuclei (%) [6]: 9%
Population Healthy Nuclei (%) [6]: 75%
Population Hoechst High Intensity Objects (%) [6]: 6%
Population Membrane Permeable-Phenotype (%) [6]: 6%
Population Mitochondria Different-Phenotype (%) [6]: 12%
Population Mitotic Cells (%) [6]: 50%
Population Normal (%) [6]: 93%
Population Pyknosed Nuclei (%) [6]: 14%
Population Tubulin-Different-Phenotype (%) [6]: 6%
Total Cell Count [6]: 101
Population Apoptotic (%) [7]: 69%
Population Fragmented Nuclei (%) [7]: 18%
Population Healthy Nuclei (%) [7]: 50%
Population Hoechst High Intensity Objects (%) [7]: 7%
Population Membrane Permeable-Phenotype (%) [7]: 19%
Population Mitochondria Different-Phenotype (%) [7]: 94%
Population Mitotic Cells (%) [7]: 30%
Population Normal (%) [7]: 92%
Population Pyknosed Nuclei (%) [7]: 30%
Population Tubulin-Different-Phenotype (%) [7]: 97%
Total Cell Count [7]: 204
Population Apoptotic (%) [8]: 76%
Population Fragmented Nuclei (%) [8]: 11%
Population Healthy Nuclei (%) [8]: 63%
Population Hoechst High Intensity Objects (%) [8]: 8%
Population Membrane Permeable-Phenotype (%) [8]: 30%
Population Mitochondria Different-Phenotype (%) [8]: 93%
Population Mitotic Cells (%) [8]: 23%
Population Normal (%) [8]: 91%
Population Pyknosed Nuclei (%) [8]: 25%
Population Tubulin-Different-Phenotype (%) [8]: 66%
Total Cell Count [8]: 44
Population Apoptotic (%) [9]: 42%
Population Fragmented Nuclei (%) [9]: 7%
Population Healthy Nuclei (%) [9]: 77%
Population Membrane Permeable-Phenotype (%) [9]: 4%
Population Mitochondria Different-Phenotype (%) [9]: 5%
Population Mitotic Cells (%) [9]: 57%
Population Pyknosed Nuclei (%) [9]: 14%
Population Tubulin-Different-Phenotype (%) [9]: 8%
Total Cell Count [9]: 182
Population Apoptotic (%) [10]: 60%
Population Fragmented Nuclei (%) [10]: 5%
Population Healthy Nuclei (%) [10]: 76%
Population Hoechst High Intensity Objects (%) [10]: 3%
Population Membrane Permeable-Phenotype (%) [10]: 9%
Population Mitochondria Different-Phenotype (%) [10]: 16%
Population Mitotic Cells (%) [10]: 40%
Population Normal (%) [10]: 96%
Population Pyknosed Nuclei (%) [10]: 18%
Population Tubulin-Different-Phenotype (%) [10]: 11%
Total Cell Count [10]: 88
Population Apoptotic (%) [11]: 84%
Population Fragmented Nuclei (%) [11]: 21%
Population Healthy Nuclei (%) [11]: 42%
Population Hoechst High Intensity Objects (%) [11]: 7%
Population Membrane Permeable-Phenotype (%) [11]: 18%
Population Mitotic Cells (%) [11]: 15%
Population Normal (%) [11]: 92%
Population Pyknosed Nuclei (%) [11]: 35%
Population Tubulin-Different-Phenotype (%) [11]: 82%
Total Cell Count [11]: 297
Population Apoptotic (%) [12]: 63%
Population Fragmented Nuclei (%) [12]: 11%
Population Healthy Nuclei (%) [12]: 46%
Population Hoechst High Intensity Objects (%) [12]: 19%
Population Membrane Permeable-Phenotype (%) [12]: 33%
Population Mitochondria Different-Phenotype (%) [12]: 90%
Population Mitotic Cells (%) [12]: 36%
Population Normal (%) [12]: 80%
Population Pyknosed Nuclei (%) [12]: 42%
Population Tubulin-Different-Phenotype (%) [12]: 61%
Total Cell Count [12]: 57
